# Test results as given in paper PMC10560980 (International Journal for Parasitology: Drugs and Drug …, 2023).
# Entries after “also recorded” stand apart in the source; their conditions may differ. Read-outs that look alike come from different tables or passages of the source.
# Tests used:
# [1] = test system: assemblage B G. duodenalis BRIS/91/HEPU/1279 trophozoites; test: G. duodenalis compound susceptibility assay; assay type: cell-based; conditions: Giardia duodenalis
# [2] = test system: BRIS/91/HEPU/1279 trophozoites; test: Minimum lethal concentration; assay type: cell-based, Giardia duodenalis; conditions: 48 h exposure, then four days in culture
# How it was run: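 Assemblage B BRIS/91/HEPU/1279 trophozoites in modified TYI-S-33 were exposed to compound for 48 h. They were then returned to drug-free culture for four more days and imaged by brightfield at 10x to judge regrowth. Albendazole ran alongside. Experiments were done at least three times in duplicate.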
# [3] = test system: Neonatal Foreskin Fibroblasts (NFF); test: Mammalian cell susceptibility assay; assay type: cell-based, human; conditions: for IC50: read-out: IC50 (M; mean ± SD) NFF; for Selectivity: NFF IC50 / Giardia IC50
# [4] = test system: L. donovani DD8 amastigotes; test: L. donovani intracellular amastigote imaging assay in THP-1 cells; assay type: cell-based; conditions: Leishmania donovani, THP-1, 96 h, read-out: IC50 (M; mean ± SD) L. donovani
# How it was run: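 L. donovani DD8 promastigotes were kept in modified M199 Hanks medium, pH 6.8, with 10% heat-inactivated FBS at 27 °C. PMA-differentiated THP-1 cells were infected with metacyclic promastigotes (1:5 host:parasite), then exposed 96 h to 80–0.004 µM final. Cells were fixed in 4% paraformaldehyde, stained with SYBR green/CellMask Deep Red and imaged at 20x; an infected cell held >3 parasites. Controls were 2 µM amphotericin B and 0.4% DMSO. Assays ran twice in triplicate; IC50 came from 4-parameter regression.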
# [5] = test system: Enterococci faecalis (ATCC 29212); test: Antibacterial microbroth dilution; assay type: cell-based; conditions: 20 h exposure, LB broth
# How it was run: (§1)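 Broth microdilution per CLSI in LB broth. A 20 mM test-compound solution was diluted in LB broth. Organisms were exposed to compound for 20 h, then growth inhibition was scored to define the MIC. Ampicillin was the positive control.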
# [6] = test system: Staphylococcus aureus (ATCC 29213); test: Antibacterial microbroth dilution; assay type: cell-based; conditions: 20 h exposure, LB broth
# How it was run: as §1
# [7] = test system: Escherichia coli (ATCC 25922); test: Antibacterial microbroth dilution; assay type: cell-based; conditions: 20 h exposure, LB broth
# How it was run: as §1
# [8] = test system: Plasmodium falciparum 3D7 asexual erythrocytic parasites; test: 48 h [3H]-hypoxanthine incorporation assay; assay type: cell-based; conditions: for IC50: Plasmodium falciparum, 3D7, 48 h, read-out: IC50 (M; mean ± SD) P. falciparum; for average % inhibition at highest concentration tested, P. falciparum: at 5.0 × 10^−5 M (50 μM), 50 µM
# How it was run: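 Compound exposure and [3H]-hypoxanthine uptake ran 48 h. Controls were uninfected RBC background, untreated, DMSO vehicle and chloroquine. % inhibition was taken versus matched vehicle minus background. At least two independent assays were run in triplicate. Where no IC50 could be fitted, % inhibition at the highest concentration was reported.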
# [9] = test system: G. duodenalis BRIS/87/HEPU/713 assemblage A; test: G. duodenalis compound susceptibility assay; assay type: cell-based; conditions: Giardia duodenalis, 48 h, read-out: IC50 (nM; mean ± SD) AA
# [10] = test system: MTZ resistant assemblage B BRIS/91/HEPU/1279m1 parasites; test: G. duodenalis compound susceptibility assay; assay type: cell-based; conditions: Giardia duodenalis, 48 h, read-out: IC50 (nM; mean ± SD) AB-MTZ
# How it was run: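 The metronidazole-resistant assemblage B line was kept in modified TYI-S-33 with 10% heat-inactivated FBS and penicillin/streptomycin under 15 µM metronidazole, withdrawn two days before testing. Trophozoites had 48 h dose-response exposure and were scored by automated microscopy, at least three times in triplicate. Inhibition was taken versus DMSO vehicle minus media background. IC50 came from 4-parameter variable-slope nonlinear regression.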
# Aqueous solubility = assay type: physicochemical
# faecal microbiome = test: Microbiome assessment; assay type: in vivo, outbred Swiss mice
# How it was run: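 Three groups of 12 outbred Swiss mice received vehicle control, metronidazole 100 mg/kg or test compound 7.4 mg/kg daily on days 1, 2 and 3. Faecal samples were collected from individual animals on days 0–5 and stored at room temperature in 80% ethanol. About 0.2 g of each sample was homogenised with glass beads in lysis buffer for 16S rRNA profiling.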
# G. duodenalis BAH2c2 = test: In vivo efficacy in mouse model of giardiasis; design: species or system outbred Swiss mice
# How it was run: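 Seven-day-old outbred Swiss pups (groups of ten) were orally gavaged with 10^5 BAH2c2 trophozoites in 0.9% saline. Faecal cysts were tracked daily by centrifugal flotation and immunofluorescence counting. About 1 week post-infection, mice received oral gavage once daily for three days: vehicle, test compound, or metronidazole 100 mg/kg. The next day, small-intestine trophozoites were counted manually and large-intestine cysts per gram. Efficacy followed WAAVP guidelines; groups were compared by t-test.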
# [11] = Storage stability of solid; assay type: physicochemical; conditions: crystalline solid; ambient conditions; several months
# [12] = test system: Trypanosoma cruzi Tulahuen strain intracellular amastigotes; test: T. cruzi intracellular amastigote imaging assay in 3T3 cells; assay type: cell-based; conditions: for IC50: Trypanosoma cruzi, TULAHUEN, NIH3T3, read-out: IC50 (M; mean ± SD) T. cruzi
# How it was run: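 T. cruzi Tulahuen was maintained in 3T3 fibroblasts in phenol red-free RPMI with 10% FBS and passaged with freshly egressed trypomastigotes. Intracellular amastigotes were scored by high-content imaging, with final concentrations up to 73.2 µM. Each compound was run as single point over three experimental replicates. Controls were 30 µM puromycin (host cells) and 12 µM nifurtimox (amastigotes). IC50 came from 4-parameter variable-slope nonlinear regression.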
# [13] = test system: Human Embryonic Kidney (HEK-293) cells; test: Mammalian cell susceptibility assay, HEK-293; assay type: cell-based; conditions: HEK293, read-out: growth inhibition, HEK293
# Giardia = conditions: in humans; ref Nabarro et al., 2015; cited from earlier work
# [14] = 48 h, read-out: IC50 (M; mean ± SD) Giardia (48h), Compounds Australia samples, assemblage B BRIS/91/HEPU/1279 trophozoites, 48 h, > = highest concentration tested
# [15] = read-out: IC50 (M; mean ± SD) Giardia AB, purchased (ChemDiv) or synthesized batches, assemblage B BRIS/91/HEPU/1279
# [16] = 0.74 mg/kg for three days, oral gavage, PBS vehicle
# [17] = 7.4 mg/kg daily for three days, 50%PBS/DMSO vehicle, P > 0.05
# [18] = 100 mg/kg for three days, positive control, first experiment
compound,measurement,setting,value
"CCCSc1ccc2nc(NC(=O)OC)[nH]c2c1 [ABZ, Albendazole, reference compound]",IC50,[1]; [14],57 nM
same,IC50,[1]; [15],57 nM
same,minimum lethal concentration (MLC),[2],0.15 µM
same,IC50,"[3]; Homo sapiens, Fibroblast",1100 nM
same,Selectivity,[3],19.3
"C[C@@H]1[C@H](O)[C@@H](C)/C=C/C=C/C=C/C=C/C=C/C=C/C=C/[C@H](O[C@@H]2O[C@H](C)[C@@H](O)[C@H](N)[C@@H]2O)C[C@@H]2O[C@](O)(C[C@@H](O)C[C@@H](O)[C@H](O)CC[C@@H](O)C[C@@H](O)CC(=O)O[C@H]1C)C[C@H](O)[C@H]2C(=O)O [AMB, Amphotericin B, reference compound]",IC50,[4],87 nM
"CC1(C)S[C@@H]2[C@H](NC(=O)[C@H](N)c3ccccc3)C(=O)N2[C@H]1C(=O)O [AMP, ampicillin, reference compound]",MIC (M) E. faecalis,[5],<3.7e-05 M
same,MIC (M) S. aureus,[6],<3.7e-05 M
same,MIC (M) E. coli,[7],<3.7e-05 M
"CCN(CC)CCCC(C)Nc1ccnc2cc(Cl)ccc12 (stereo not shown) [CQ, chloroquine, reference compound]",IC50,"[3]; Homo sapiens, Fibroblast",31000 nM
same,IC50,[8],14 nM
"Cc1cc2[nH]c(C(=O)Nc3ccccc3Cl)c(CN3CCOCC3)c2s1 [Compound 2, N-(2-chlorophenyl)-2-methyl-6-(morpholinomethyl)-4H-thieno [3,2-b]pyrrole-5-carboxamide]",IC50,[1]; [14],310 nM
same,IC50,"[1]; 48 h, read-out: IC50 (nM; mean ± SD) AB, purchased/resynthesised batches, 48 h, BRIS/91/HEPU/1279 assemblage B",8.6 to 12 nM
same,IC50,[1]; [15],12 nM
same,IC50,[9],10 nM
same,minimum lethal concentration (MLC),[2],0.062 µM
same,IC50,[10],5.5 nM
same,aqueous solubility,Aqueous solubility,poor
same,IC50,"[3]; Homo sapiens, Fibroblast",> 10000 nM
same,inhibition at 100 µM,"[3]; Homo sapiens, Fibroblast, read-out: growth inhibition, NFF",< 50%
same,Selectivity,[3],>32
same,selectivity indices,"[3]; follow up studies, NFF and HEK293 vs Giardia",> 8333
same,change in bacterial profile of faecal microbiome,faecal microbiome; 7.4 mg/kg daily for three days,does not impact the normal gut microbiota; also recorded: did not detect any significant (P < 0.05) changes in the bacterial profile; also recorded: did not significantly impact the gut microbial diversity
same,MIC (M) E. faecalis,[5],>0.0002 M
same,MIC (M) S. aureus,[6],>0.0002 M
same,reduction of cyst burden vs vehicle,G. duodenalis BAH2c2; [16],98.8%
same,reduction of trophozoite burden vs vehicle,G. duodenalis BAH2c2; [16],73.5%
same,reduction of cyst burden vs vehicle,G. duodenalis BAH2c2; [17],80.1%
same,reduction of trophozoite burden vs vehicle,G. duodenalis BAH2c2; [17],54.2%
same,IC50,[4],> 80000 nM
same,IC50,[8],> 50000 nM
same,"average % inhibition at highest concentration tested, P. falciparum",[8],< 50%
same,"average % inhibition at highest concentration tested, P. falciparum",[8]; listed as 2b,2.0%
same,stability to storage,[11],stable
same,MIC (M) E. coli,[7],>0.0002 M
same,IC50,[12],> 73000 nM
same,"growth inhibition, T. cruzi",[12]; up to highest concentration tested,< 50%
same,inhibition at 100 µM,[13],< 50%
"Cc1ncc([N+](=O)[O-])n1CCO [MTZ, metronidazole, reference compound]",reported failure rates,Giardia,up to 40%
same,change in bacterial profile of faecal microbiome,faecal microbiome; 100 mg/kg daily for three days,significant shift from the vehicle (DMSO/PBS) and compound 2 exposed mice from Day 1–3
same,reduction of cyst burden vs vehicle,G. duodenalis BAH2c2; [18],65.6%
same,reduction of trophozoite burden vs vehicle,G. duodenalis BAH2c2; [18],98.1%
"CC1CS(=O)(=O)CCN1/N=C/c1ccc([N+](=O)[O-])o1 (stereo not shown) [NFX, nifurtimox, reference compound]",IC50,[12],980 nM
